Only some compounds are listed: those with a hit (about 1.5% of all), similar ones and a draw of the others.
MT1-MMP act inh: blockers of MT1-MMP proenzyme processing, primary screen, HT1080 RFP-PRO-GFP cells, GFP/RFP fluorescence; Matrix metalloproteinase-14 (Homo sapiens), P50281; GFP/RFP ratio fluorescence, overnight; percent of plate control window, DMSO zero; GFP/RFP ratio change, % at 20 µM; hit rate 0.061% among 360,000; AID 651647, 2012;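 active means GFP/RFP ratio change of at least 30% with cell ATP level not reduced by more than half and red fluorescence within 50% of control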
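Assay system: HT1080 RFP-PRO-GFP cells | Dosing: 20 µM single dose, 1% DMSO | Incubation: Cells overnight before dosing, compound overnight, 37 °C, 5% CO2 | Evaluation: GFP/RFP fluorescence ratio | Control set: DMSO-only wells and HT1080 RFP-L50D-GFP cell wells as references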
DAGLB inh: DAGLB lipase inhibitors, primary screen, biochemical, fluorescence, HTS | HEK293T DAGLB membrane lysate, EnzChek fluorogenic substrate | Diacylglycerol lipase-beta (Homo sapiens), Q8NCG7 | hit rate 0.059% among 340,000 | inhibition, % at 5.17 µM; in the data active means inhibition above about 34%;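 further: 0% = enzyme with vehicle and 100% = wells lacking enzyme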
Fh CTSL1 inh: Fasciola hepatica cathepsin L1 inhibitors, primary screen, counter-screen for PFM18AAP inhibitor project, biochemical, QFRET, fluorogenic peptide substrate; AID 1906, 2009; recombinant F. hepatica cathepsin L1, Z-Leu-Arg-MCA fluorescence; hit rate 0.49% among 300,000; inhibition, % at 5.96 µM;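 active means inhibition above the mean of all tested compounds plus 3 SD, set per screening campaign, cut at about 17% in these data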;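 further: 0% = plate median of test compound wells and 100% = 1 µM Z-Phe-Ala-diazomethylketone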
UCH37 DUB inh: inhibitors of human UCH37 deubiquitinase, primary screen, biochemical, Ub-AMC cleavage, fluorescence. Ubiquitin carboxyl-terminal hydrolase isozyme L5 (Homo sapiens), Q9Y5K5. purified proteasome/UCH37. inhibition, % (concentration not given with the values). hit rate 0.33% among 330,000. AID 588478, 2011;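 active means mean inhibition over replicate wells above about 20%, limit read from the data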;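 further: 0% = compound-free wells with enzyme and 100% = wells lacking proteasome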
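Material: human UCH37 enzyme supplied as purified proteasome complex. Measure: % inhibition of Ub-AMC cleavage fluorescence. Medium: pH 7.4 Tris-HCl (50 mM) with ovalbumin, ATP-MgCl2, DTT. Times: 30 min preincubation with enzyme, 25 min cleavage at room temperature. Detection: AMC fluorescence intensity at 355/460 nm.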
CendR NRP1 mod: modulators of CendR peptide binding to NRP-1, primary screen, biochemical, fluorescence polarization, uHTS; hit rate 0.85% among 360,000; inhibition, % at 25 µM; Neuropilin-1 (Homo sapiens), O14786; FAM-RPARPAR peptide binding to NRP-1; AID 602438, 2012;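 active means inhibition or corrected inhibition above about 18%, plus a signal ratio from 0.5 to 1.5, limit read from the data, passing the limit was not always enough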
Target sequence (O14786 whole entry, looked up): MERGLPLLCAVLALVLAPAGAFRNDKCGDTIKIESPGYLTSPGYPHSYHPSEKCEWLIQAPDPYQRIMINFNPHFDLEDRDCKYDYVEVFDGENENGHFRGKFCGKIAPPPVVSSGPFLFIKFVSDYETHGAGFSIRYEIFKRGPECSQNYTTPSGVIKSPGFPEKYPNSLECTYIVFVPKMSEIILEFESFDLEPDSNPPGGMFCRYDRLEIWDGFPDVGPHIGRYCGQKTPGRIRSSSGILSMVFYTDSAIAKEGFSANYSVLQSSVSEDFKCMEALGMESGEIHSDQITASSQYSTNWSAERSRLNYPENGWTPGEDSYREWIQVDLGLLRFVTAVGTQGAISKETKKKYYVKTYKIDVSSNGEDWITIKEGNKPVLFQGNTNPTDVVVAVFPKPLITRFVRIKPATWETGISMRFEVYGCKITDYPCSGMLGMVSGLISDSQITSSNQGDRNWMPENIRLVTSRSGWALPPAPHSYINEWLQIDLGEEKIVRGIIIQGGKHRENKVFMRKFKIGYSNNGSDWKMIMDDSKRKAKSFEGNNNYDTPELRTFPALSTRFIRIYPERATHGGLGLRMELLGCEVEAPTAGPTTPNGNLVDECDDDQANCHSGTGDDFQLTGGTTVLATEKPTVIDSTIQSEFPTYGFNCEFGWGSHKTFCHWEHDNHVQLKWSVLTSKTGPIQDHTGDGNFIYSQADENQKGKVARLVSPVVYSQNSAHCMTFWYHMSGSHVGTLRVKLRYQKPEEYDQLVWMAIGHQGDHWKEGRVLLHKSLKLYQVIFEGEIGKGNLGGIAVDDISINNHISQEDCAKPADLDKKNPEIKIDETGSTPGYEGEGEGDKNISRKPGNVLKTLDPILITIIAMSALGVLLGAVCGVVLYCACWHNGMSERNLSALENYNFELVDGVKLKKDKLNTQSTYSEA
Active calls of the source: *; x = no result shown.

SMILES	MT1-MMP act inh	DAGLB inh	Fh CTSL1 inh	UCH37 DUB inh	CendR NRP1 mod
O=C(NCc1ccc(Cl)cc1)C1CCC(=O)N(C2CC2)C1 (stereo not drawn)	1	0	1	3	20*
COC(=O)CC1C(=O)NCCN1C(=S)Nc1cccc(C)c1 (stereo not drawn)	2	1	0	3	-9
COC(=O)c1ccc(-c2ccco2)n1Cc1nc(-c2ccc(OC)c(OC)c2)oc1C	-8	-5	19*	4	-34
COc1ccc(Br)cc1C=NNC(=O)CN1CCCCC1	x	x	x	6	x
CC(=O)Nc1ccc(NC(=O)C2CC(=O)N(c3ccc(Cl)cc3)C2)cc1 (stereo not drawn)	0	3	-2	2	28*
CCOc1cc(N2CCOCC2)c(OCC)cc1NC(=O)COC(=O)c1cccc2ccccc12	2	0	30*	0	19
O=c1[nH]nc(CNc2ccc(C(F)(F)F)cc2)c2ccccc12	1	1	1	-2	2
CCN(CC)C(=O)CSc1nnc(-c2c[nH]c3ccccc23)o1	-6	-2	0	0	31*
N#Cc1c(N2CCOCC2)nc(-c2ccco2)c2c1CCCC2	-6	5	42*	-135	-23
O=C(COc1ccccc1)NN=Cc1sc(=O)n(Cc2cccc(C(=O)O)c2)c1Cl	x	x	x	8	x
CCOC(=O)C1=C(CC)OC(N)=C(C#N)C1c1ccc(OC)c(C)c1OC (stereo not drawn)	3	-3	3	4	-4
CCCCOc1ccc(-c2nc(/C=N/c3nccs3)c(O)o2)cc1	2	-2	0	x	-6
CCOc1ccc(C2CC(c3cccc(C)c3)n3ncnc3N2)cc1 (stereo not drawn)	-2	-2	3	2	8
C#CCNC(=O)C1=C[C@@H](C2CCCCC2)C[C@@H](OCc2ccc(CO)cc2)O1	2	-5	-1	5	28*
COc1cc(C=NNC(=O)CNC(=O)c2ccncc2)ccc1OC(C)=O	x	x	x	5	x
OCC1(Cc2cccc(C(F)(F)F)c2)CCN(Cc2cc(F)cc(F)c2)CC1	1	-7	-1	2	-2
Cc1nn(-c2ccccc2)cc1C=NNS(=O)(=O)c1ccccc1	x	x	x	5	x
CC(=NNC(=O)c1cccnc1)C1=C(O)CC(C)(C)CC1=O	x	x	x	3	x
O=c1c2ccccc2nc2n1C(CSc1ccccc1)CS2 (stereo not drawn)	-3	-1	-1	x	20
COc1ccc(Oc2nc3ccccc3n3cccc23)cc1	0	-6	12	2	-3
Cc1occc1C(=O)NN=C/C=C/c1ccccc1	x	x	x	11	x
CCOc1ccc(CCNC(=O)C2(c3ccccc3)CC2)cc1OCC	-4	-1	7	2	20*
COc1ccc(C(=O)NN=C(C)c2ccc(NC(=O)Cc3ccccc3)cc2)c(OC)c1	x	x	x	-33	x
COc1ccccc1NS(=O)(=O)c1ccc(N/N=C/c2ccccc2OCC(=O)O)c([N+](=O)[O-])c1	10	31	3	x	4
c1ccc(C[C@H]2COc3c4ccccc4nn32)cc1	6	x	x	x	26*
SMILES	MT1-MMP act inh	DAGLB inh	Fh CTSL1 inh	UCH37 DUB inh	CendR NRP1 mod
Cc1cc2cc(CNC(=O)c3ccc(S(=O)(=O)N4CCOCC4)cc3)ccc2n1C	35	2	-2	3	28*
O=C(O)c1cc(O)c2c(c1)[C@@H]([C@H]1c3cc(C(=O)O)cc(O)c3C(=O)c3c(O[C@@H]4O[C@H](CO)[C@@H](O)[C@H](O)[C@H]4O)cccc31)c1cccc(OC3O[C@H](CO)[C@@H](O)[C@H](O)[C@H]3O)c1C2=O (stereo partly drawn)	5	5	12	31*	9
CCCn1c(=N)n(CC(=O)c2ccc([N+](=O)[O-])cc2)c2ccccc21	3	1	18*	4	7
C[C@H]1CCC[C@]2(O[C@H](CCO)C[C@H](O)[C@H]2O)O1	-3	1	-1	4	29*
CCOC(=O)C1=CCN(S(=O)(=O)c2ccccc2Br)C1c1ccccc1 (stereo not drawn)	0	x	x	x	25*
CC(=NNc1cccc([N+](=O)[O-])c1)c1cc(F)ccc1O	x	x	x	7	x
CC(=NNC(=O)c1ccc(F)cc1)c1cccc(NC(=O)c2cccc(F)c2)c1	x	x	x	4	x
CC(=NNC(=O)Cc1cccn1C)c1ccc([N+](=O)[O-])cc1	x	x	x	7	x
CC1CN(Cc2c(O)ccc3c(=O)c(-c4ccccc4)coc23)CC(C)O1 (stereo not drawn)	0	-1	-3	-388	38*
Cc1n[nH]c(C)c1CCC(=O)NN=C/C=C/c1ccccc1	x	x	x	3	x
Nn1cnnc1NN=Cc1ccccc1C(F)(F)F	x	x	x	5	x
CCS(=O)(=O)N1CCCC(C(=O)NCC2CCCO2)C1 (stereo not drawn)	2	-2	-1	31*	-7
CN(C)CCCNCCCNC(=O)C=NO	x	x	x	-2	x
O=C(NN=Cc1ccc(OC(=O)c2ccccc2Cl)cc1)c1ccc(O)cc1	x	x	x	3	x
CC1CCCC(C)N1C(=O)COC(=O)c1ccc(S(=O)(=O)N(C)c2ccccc2)cc1 (stereo not drawn)	3	-6	x	0	10
NC(=O)CC[C@H](NC(=O)c1ccc(F)cc1)C(=O)N1CCN(Cc2ccc3c(c2)OCO3)CC1	3	0	x	1	21*
CC(C)OC(=O)CSc1nnc(-c2ccc(Cl)cc2Cl)o1	2	-6	21*	-9	3
Cc1cccc(N(C)c2ncnc3onc(-c4ccc(F)cc4)c23)c1C	-5	-5	-1	1	22*
O=C(O)CCNc1ccc2c(c1)OCCO2	-1	-2	4	5	46*
CCOC(=O)c1cccc(N2C(=O)C3C4C=CC(CC4)C3C2=O)c1 (stereo not drawn)	2	-1	-2	-2	8
CCCn1nc2cc(C(=O)NCCCCc3ccccc3)ccc2c1OCC	5	-3	3	-21	0
O=C(O)CCN1C(=O)/C(=C\c2ccc(-c3nc4ccccc4s3)o2)SC1=S	-11	2	0	92*	-104
O=C(NCN1C(=O)C2C3C=CC(C3)C2C1=O)Nc1ccccn1 (stereo not drawn)	2	1	-3	4	-11
COCCCNC(=O)C(=O)NN=Cc1ccc(OCC(=O)Nc2cccc(Cl)c2C)c(OC)c1	x	x	x	2	x
CC1(C)OC2OC(C(=O)NN=Cc3ccccc3F)C3OC(C)(C)OC3C2O1 (stereo not drawn)	x	x	x	-2	x
CCCCn1nc2cc(C(=O)NCCc3cccs3)ccc2c1OCC	2	-4	2	-43	0
c1ccc2c(c1)OCC(c1nnc3n1-c1ccccc1SC3)O2 (stereo not drawn)	3	-2	2	-5	45*
CSc1ccc(S(=O)(=O)N2CCC(C(=O)N3CCc4ccccc4C3)CC2)cc1	-2	-1	19*	3	9

High-throughput results: PubChem BioAssay, several laboratories
